Laboratory results: ChEMBL document CHEMBL4118021, “Studies of TAK1-centered polypharmacology with novel covalent TAK1 inhibitors” (Bioorg Med Chem, 2017)
Blank lines part the entries; values can stand above or below the molecule they belong to. Calls of active or inactive are those of the source. No cut-off for these calls is given here.

Columns and labels:
[1] = target: Large ribosomal subunit protein bL12m (Homo sapiens) (UniProt P52815); assay: Binding affinity to MRPL12 in human NCI-H358 cells at 1 uM by mass spectrometry based pull down assay; format: cell-based
[2] = target: Eukaryotic translation initiation factor 2A (Homo sapiens) (UniProt Q9BY44); assay: Binding affinity to EIF2A in human NCI-H23 cells at 1 uM by mass spectrometry based pull down assay; format: cell-based
Chain of Eukaryotic translation initiation factor 2A (Homo sapiens) (Q9BY44 whole entry): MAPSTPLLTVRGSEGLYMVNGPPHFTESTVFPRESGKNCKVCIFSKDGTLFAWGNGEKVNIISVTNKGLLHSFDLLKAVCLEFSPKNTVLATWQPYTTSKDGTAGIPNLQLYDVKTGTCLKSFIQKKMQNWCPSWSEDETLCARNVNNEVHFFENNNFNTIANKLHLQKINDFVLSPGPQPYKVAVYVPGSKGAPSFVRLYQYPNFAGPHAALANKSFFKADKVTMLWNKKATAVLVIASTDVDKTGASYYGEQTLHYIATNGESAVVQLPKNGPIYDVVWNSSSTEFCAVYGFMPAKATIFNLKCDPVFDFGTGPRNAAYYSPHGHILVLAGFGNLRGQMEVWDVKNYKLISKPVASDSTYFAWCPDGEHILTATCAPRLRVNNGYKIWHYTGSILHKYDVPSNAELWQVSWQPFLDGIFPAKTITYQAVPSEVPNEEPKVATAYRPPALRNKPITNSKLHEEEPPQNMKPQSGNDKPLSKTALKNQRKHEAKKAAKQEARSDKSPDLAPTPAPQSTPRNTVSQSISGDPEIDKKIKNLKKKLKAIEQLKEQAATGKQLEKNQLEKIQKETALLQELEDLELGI

[3] = target: 182 kDa tankyrase-1-binding protein (Homo sapiens) (UniProt Q9C0C2); assay: Binding affinity to TNKS1BP1 in human NCI-H358 cells at 1 uM by mass spectrometry based pull down assay; format: cell-based
Chain of 182 kDa tankyrase-1-binding protein (Homo sapiens) (Q9C0C2 whole entry): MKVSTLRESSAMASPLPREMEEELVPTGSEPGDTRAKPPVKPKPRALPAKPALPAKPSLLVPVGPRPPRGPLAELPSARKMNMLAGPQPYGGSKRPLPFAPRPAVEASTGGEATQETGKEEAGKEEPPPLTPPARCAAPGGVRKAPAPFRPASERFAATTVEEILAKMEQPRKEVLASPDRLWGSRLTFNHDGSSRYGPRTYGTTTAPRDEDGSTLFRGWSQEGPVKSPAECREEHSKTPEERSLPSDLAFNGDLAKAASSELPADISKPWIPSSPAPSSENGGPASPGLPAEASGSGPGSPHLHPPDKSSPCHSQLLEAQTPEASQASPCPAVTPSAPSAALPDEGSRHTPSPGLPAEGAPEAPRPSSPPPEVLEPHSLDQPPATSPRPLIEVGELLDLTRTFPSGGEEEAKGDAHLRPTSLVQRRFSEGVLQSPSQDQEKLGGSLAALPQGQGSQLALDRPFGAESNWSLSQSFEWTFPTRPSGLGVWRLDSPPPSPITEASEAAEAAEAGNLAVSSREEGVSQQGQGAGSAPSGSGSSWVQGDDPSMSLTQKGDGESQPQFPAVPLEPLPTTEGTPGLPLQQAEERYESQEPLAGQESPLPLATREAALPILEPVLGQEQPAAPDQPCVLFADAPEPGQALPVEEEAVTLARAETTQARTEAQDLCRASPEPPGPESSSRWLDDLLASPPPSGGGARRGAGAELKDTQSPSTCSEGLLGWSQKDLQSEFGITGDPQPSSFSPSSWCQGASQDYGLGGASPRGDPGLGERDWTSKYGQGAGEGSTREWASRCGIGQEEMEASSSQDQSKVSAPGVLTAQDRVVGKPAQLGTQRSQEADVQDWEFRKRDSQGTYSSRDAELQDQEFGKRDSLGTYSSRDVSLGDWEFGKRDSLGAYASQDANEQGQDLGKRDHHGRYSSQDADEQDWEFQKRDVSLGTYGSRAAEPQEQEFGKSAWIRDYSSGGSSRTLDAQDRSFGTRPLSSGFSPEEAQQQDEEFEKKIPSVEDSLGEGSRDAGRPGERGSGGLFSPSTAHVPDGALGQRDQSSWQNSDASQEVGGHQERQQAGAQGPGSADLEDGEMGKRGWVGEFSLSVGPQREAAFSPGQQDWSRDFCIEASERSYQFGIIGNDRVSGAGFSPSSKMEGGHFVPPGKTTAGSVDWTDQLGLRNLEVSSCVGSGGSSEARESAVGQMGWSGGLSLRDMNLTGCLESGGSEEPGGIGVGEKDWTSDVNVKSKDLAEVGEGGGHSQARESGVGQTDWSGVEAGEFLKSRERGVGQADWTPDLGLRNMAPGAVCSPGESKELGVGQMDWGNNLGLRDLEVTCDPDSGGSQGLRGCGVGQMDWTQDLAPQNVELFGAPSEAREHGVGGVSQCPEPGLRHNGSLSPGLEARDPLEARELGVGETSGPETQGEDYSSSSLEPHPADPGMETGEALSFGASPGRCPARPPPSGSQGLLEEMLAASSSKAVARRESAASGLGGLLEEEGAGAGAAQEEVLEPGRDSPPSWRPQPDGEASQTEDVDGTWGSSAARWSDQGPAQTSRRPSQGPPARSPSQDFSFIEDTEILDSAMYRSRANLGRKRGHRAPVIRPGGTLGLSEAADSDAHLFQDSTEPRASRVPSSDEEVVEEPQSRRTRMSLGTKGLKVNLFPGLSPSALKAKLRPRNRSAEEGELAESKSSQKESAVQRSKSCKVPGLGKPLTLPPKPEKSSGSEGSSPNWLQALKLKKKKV

[4] = target: T1, 80S Ribosome (Homo sapiens) (UniProt P08865+P42677+P62753+P15880+P23396+P61247+P62701+P22090+P46782+P62081+P62241+P46781+P46783+P62280+P25398+P62277+P62263+P62841+P62244+P62249+P08708+P62269+P39019+P60866+P63220+P62266+P62847+P62851+P62854+P62979+P62857+P62273+P62861+P39023+P36578+P46777+Q02878+P18124+P62424+P62917+P32969+P27635+P62906+P62913+P30050+P26373+P40429+P50914+P61313+P18621+Q07020+Q02543+P84098+P46778+P35268+P62829+P62750+P83731+P61254+P61353+P46776+P46779+P47914+P62888+P62899+P62910+P49207+P42766+P18077+Q9Y3U8+P83881+P61927+P61513+P63173+P62891+P62945+P05388+P05386); assay: Binding affinity to RPS12 in human NCI-H23 cells at 1 uM by mass spectrometry based pull down assay; format: cell-based
[5] = target: Spermidine synthase (Homo sapiens) (UniProt P19623); assay: Binding affinity to SRM in human NCI-H23 cells at 1 uM by mass spectrometry based pull down assay; format: cell-based
Chain of Spermidine synthase (Homo sapiens) (P19623 whole entry): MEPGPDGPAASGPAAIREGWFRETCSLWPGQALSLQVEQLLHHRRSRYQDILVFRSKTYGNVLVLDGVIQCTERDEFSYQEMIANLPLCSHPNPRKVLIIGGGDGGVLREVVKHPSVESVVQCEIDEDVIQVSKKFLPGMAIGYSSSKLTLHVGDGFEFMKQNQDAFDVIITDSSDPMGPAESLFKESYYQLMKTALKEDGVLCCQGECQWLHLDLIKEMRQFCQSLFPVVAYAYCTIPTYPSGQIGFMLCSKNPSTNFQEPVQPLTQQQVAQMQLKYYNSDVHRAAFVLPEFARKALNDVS

[6] = target: T2, Aurora kinase A (Homo sapiens) (UniProt O14965); assay: Binding affinity to AURKA in human NCI-H23 cells at 1 uM by mass spectrometry based pull down assay; format: cell-based
T2 sequence (whole entry): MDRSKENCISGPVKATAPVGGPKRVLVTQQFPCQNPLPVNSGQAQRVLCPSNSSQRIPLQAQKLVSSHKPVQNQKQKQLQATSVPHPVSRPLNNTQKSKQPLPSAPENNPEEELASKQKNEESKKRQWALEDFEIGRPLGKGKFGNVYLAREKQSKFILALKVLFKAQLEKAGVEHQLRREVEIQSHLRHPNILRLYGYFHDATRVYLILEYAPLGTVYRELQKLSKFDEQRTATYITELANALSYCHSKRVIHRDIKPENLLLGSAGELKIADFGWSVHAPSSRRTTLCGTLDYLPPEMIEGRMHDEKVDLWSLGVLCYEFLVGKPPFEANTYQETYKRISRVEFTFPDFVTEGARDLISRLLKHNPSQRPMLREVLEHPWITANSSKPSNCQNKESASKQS

[7] = target: Aldehyde dehydrogenase X, mitochondrial (Homo sapiens) (UniProt P30837); assay: Binding affinity to ALDH1B1 in human NCI-H23 cells at 1 uM by mass spectrometry based pull down assay; format: cell-based
In short: (§1)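 NCI-H23 or NCI-H358 cells were grown and lysed. Lysates were incubated overnight at 4 °C with 1 μM biotinylated covalent probe or DMSO, then pulled down on streptavidin beads. Proteins were run on polyacrylamide gels and stained with Coomassie. Bands were excised, digested and identified by mass spectrometry.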

[8] = target: Thymidylate kinase (Homo sapiens) (UniProt P23919); assay: Binding affinity to DTYMK in human NCI-H23 cells at 1 uM by mass spectrometry based pull down assay; format: cell-based
[9] = target: Cytosolic iron-sulfur assembly component 2B (Homo sapiens) (UniProt Q9Y3D0); assay: Binding affinity to FAM96B in human NCI-H23 cells at 1 uM by mass spectrometry based pull down assay; format: cell-based
Chain of Cytosolic iron-sulfur assembly component 2B (Homo sapiens) (Q9Y3D0 whole entry): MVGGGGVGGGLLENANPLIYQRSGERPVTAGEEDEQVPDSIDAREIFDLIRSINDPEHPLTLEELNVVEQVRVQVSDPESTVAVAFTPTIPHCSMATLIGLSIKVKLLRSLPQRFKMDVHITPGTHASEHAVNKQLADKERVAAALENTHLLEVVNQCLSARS

[10] = target: AH receptor-interacting protein (Homo sapiens) (UniProt O00170); assay: Binding affinity to AIP in human NCI-H358 cells at 1 uM by mass spectrometry based pull down assay; format: cell-based; in short: as §1
Chain of AH receptor-interacting protein (Homo sapiens) (O00170 whole entry): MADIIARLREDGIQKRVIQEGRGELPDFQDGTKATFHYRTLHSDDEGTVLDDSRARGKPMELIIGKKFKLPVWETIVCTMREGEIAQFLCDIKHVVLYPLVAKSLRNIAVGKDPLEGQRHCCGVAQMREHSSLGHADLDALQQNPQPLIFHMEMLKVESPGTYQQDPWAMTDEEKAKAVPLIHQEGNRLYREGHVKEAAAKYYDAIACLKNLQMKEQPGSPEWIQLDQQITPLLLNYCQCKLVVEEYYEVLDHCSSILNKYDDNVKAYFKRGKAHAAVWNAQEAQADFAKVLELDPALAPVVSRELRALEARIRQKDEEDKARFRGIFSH

[11] = target: T1, 80S Ribosome (Homo sapiens); assay: Binding affinity to RPL35A in human NCI-H23 cells at 1 uM by mass spectrometry based pull down assay; format: cell-based
[12] = target: ADP/ATP translocase 2 (Homo sapiens) (UniProt P05141); assay: Binding affinity to SLC25A5 in human NCI-H23 cells at 1 uM by mass spectrometry based pull down assay; format: cell-based
Chain of ADP/ATP translocase 2 (Homo sapiens) (P05141 whole entry): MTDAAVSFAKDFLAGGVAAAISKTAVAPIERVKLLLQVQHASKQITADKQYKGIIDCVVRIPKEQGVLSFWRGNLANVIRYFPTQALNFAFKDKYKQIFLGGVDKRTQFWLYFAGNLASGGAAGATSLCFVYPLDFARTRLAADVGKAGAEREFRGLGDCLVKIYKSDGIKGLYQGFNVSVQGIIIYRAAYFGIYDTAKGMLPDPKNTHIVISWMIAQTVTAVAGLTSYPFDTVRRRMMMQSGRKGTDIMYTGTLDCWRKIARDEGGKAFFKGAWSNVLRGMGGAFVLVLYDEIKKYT

[13] = target: Dual specificity mitogen-activated protein kinase kinase 1 (Homo sapiens) (UniProt Q02750); assay: Binding affinity to MAP2K1 in human NCI-H358 cells at 1 uM by mass spectrometry based pull down assay; format: cell-based
[14] = target: Peroxiredoxin-6 (Homo sapiens) (UniProt P30041); assay: Binding affinity to PRDX6 in human NCI-H358 cells at 1 uM by mass spectrometry based pull down assay; format: cell-based
Chain of Peroxiredoxin-6 (Homo sapiens) (P30041 whole entry): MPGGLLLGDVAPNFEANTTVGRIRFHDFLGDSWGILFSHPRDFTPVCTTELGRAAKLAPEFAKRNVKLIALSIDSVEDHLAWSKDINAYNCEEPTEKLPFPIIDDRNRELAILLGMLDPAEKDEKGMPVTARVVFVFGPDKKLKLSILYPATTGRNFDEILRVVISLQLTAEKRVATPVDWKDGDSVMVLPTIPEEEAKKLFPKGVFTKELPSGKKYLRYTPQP

[15] = target: Cysteine and glycine-rich protein 1 (Homo sapiens) (UniProt P21291); assay: Binding affinity to CSRP1 in human NCI-H23 cells at 1 uM by mass spectrometry based pull down assay; format: cell-based
[16] = target: COP9 signalosome complex subunit 8 (Homo sapiens) (UniProt Q99627); assay: Binding affinity to COPS8 in human NCI-H358 cells at 1 uM by mass spectrometry based pull down assay; format: cell-based
Chain of COP9 signalosome complex subunit 8 (Homo sapiens) (Q99627 whole entry, one chain of several): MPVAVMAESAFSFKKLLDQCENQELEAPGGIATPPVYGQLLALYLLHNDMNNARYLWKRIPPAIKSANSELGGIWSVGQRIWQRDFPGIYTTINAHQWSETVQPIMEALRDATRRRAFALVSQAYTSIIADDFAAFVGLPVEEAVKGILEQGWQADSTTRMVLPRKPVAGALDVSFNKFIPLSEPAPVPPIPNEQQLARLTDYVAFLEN

[17] = target: Adenylyltransferase and sulfurtransferase MOCS3 (Homo sapiens) (UniProt O95396); assay: Binding affinity to MOCS3 in human NCI-H23 cells at 1 uM by mass spectrometry based pull down assay; format: cell-based
NCI-H358 = assay: Antiproliferative activity against human NCI-H358 cells harboring KRAS G12C mutant after 72 hrs by CellTiter-Glo assay; format: functional, cell-based
In short: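 NCI-H23 or NCI-H358 cells seeded at 2000 cells/well and grown 48 h before drug. Varying doses were added and cells incubated 72 h. Viability was read as CellTiter-Glo luminescence, and growth-inhibition IC50 was calculated from dose-response curves.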

[18] = target: Tyrosine-protein kinase JAK1 (Homo sapiens) (UniProt P23458); assay: Inhibition of JAK1 domain2 in human SKCO1 cells at 1 uM after 4 hrs using biotin labeled IGDFGLTKAIETDKEYYTVK probe by mass-spectrometric analysis relative to control; format: cell-based
Chain of Tyrosine-protein kinase JAK1 (Homo sapiens) (P23458 whole entry, the tested form may be a part): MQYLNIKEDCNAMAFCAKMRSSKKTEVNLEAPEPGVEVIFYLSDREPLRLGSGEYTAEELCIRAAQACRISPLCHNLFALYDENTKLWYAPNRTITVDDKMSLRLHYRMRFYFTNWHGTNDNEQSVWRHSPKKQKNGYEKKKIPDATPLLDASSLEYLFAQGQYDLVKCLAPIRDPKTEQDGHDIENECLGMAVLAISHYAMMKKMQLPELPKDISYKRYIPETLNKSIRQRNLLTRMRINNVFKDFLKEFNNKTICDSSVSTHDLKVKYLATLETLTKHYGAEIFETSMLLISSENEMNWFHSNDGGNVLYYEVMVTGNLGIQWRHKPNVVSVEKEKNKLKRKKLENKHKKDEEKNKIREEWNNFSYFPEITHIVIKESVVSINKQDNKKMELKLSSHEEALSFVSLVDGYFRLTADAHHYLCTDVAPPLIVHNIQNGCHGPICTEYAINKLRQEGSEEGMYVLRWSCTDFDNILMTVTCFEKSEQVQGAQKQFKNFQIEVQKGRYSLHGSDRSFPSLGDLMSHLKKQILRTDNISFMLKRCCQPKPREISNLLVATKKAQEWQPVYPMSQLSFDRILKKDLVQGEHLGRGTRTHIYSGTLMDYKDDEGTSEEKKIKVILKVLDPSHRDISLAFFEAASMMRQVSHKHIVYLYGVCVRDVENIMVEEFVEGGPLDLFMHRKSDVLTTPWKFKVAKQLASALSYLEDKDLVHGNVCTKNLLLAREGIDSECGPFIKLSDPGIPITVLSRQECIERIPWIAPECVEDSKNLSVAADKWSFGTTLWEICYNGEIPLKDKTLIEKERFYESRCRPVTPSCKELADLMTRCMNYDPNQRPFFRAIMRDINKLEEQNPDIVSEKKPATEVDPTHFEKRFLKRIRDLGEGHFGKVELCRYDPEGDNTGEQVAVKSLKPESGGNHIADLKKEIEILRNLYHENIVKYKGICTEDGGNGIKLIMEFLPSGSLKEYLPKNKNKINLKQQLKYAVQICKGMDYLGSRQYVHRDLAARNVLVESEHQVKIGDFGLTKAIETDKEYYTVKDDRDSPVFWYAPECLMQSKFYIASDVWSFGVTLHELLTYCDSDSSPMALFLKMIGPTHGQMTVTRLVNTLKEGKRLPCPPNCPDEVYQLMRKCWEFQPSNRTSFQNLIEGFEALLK

[19] = Increase in secretion of basic-FGF in poly(I:C) activated RA patient-derived synovial fibroblasts at 0.6 to 3 uM preincubated for 3 hrs followed by poly(I:C) stimulation measured after 18 hrs by sandwich immunoassay; conditions: human
In short: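 Primary human RA synovial fibroblasts (donor RA2159) seeded at 1000 viable cells/well, grown ~24 h at 37 °C/5% CO2, then starved overnight in basal medium and for a further ~4 h in basal medium with 0.1% BSA. Inhibitor or DMSO given 3 h before stimulation. Supernatants from two adjacent wells pooled as one replicate, biological duplicate. Luminex multiplex panels (48 analytes), diluted 1:3. Mock-supernatant background and spiked-ligand cross-reactivity controls included.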

- Activity [1]: Active
- Activity [2]: Active
- Activity [3]: Active
- Activity [4]: Active
- Activity [5]: Active
- Activity [6]: Active
- Activity [7]: Active
- Activity [8]: Active
- Activity [9]: Active
- Activity [10]: Active
- Activity [11]: Active
- Activity [12]: Active
- Activity [13]: Active
- Activity [14]: Active
- Activity [15]: Active
- Activity [16]: Active
- Activity [17]: Active
Structure (SMILES): C=CC(=O)Nc1ccccc1Nc1nc(Nc2ccc(N3CCN(CCOCCOCCOCCNC(=O)CCCC[C@@H]4SC[C@@H]5NC(=O)N[C@@H]54)CC3)cc2)ncc1Cl

Structure (SMILES): C=CC(=O)Nc1ccccc1Nc1nc(Nc2ccc(N3CCN(C)CC3)cc2)ncc1Cl
- Activity (NCI-H358): Active
- inhibition [18]: 2.6%

Structure (SMILES): COc1cc(O)c2c(c1)/C=C/C[C@H](O)[C@H](O)C(=O)/C=C\C[C@H](C)OC2=O
- Activity [19]: Non-Toxic
